SMARCA2 activ = increases SMARCA2 function in MMTV reporter cells; MG213 cells, MMTV-luciferase reporter, dexamethasone, overnight; activation, % at 9.1 µM; 370,000 compounds, 1% hits; in the data active = activation above about 7.8%;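 also: 0% = vehicle wells and 100% = reference activator wells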
SR-BI DiI inh = mouse SR-BI HDL lipid transfer inhibition. 320,000 compounds, 0.96% hits. ldlA[mSR-BI] CHO cells, DiI-HDL uptake fluorescence, 3 h. AID 488896. inhibition, % at 12.5 µM. Q61009;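 active = mean replicate inhibition of at least 70% and a set share of replicates each scoring 70 or more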;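 also: 0% = median of neutral control wells and 100% = median of positive control wells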
Target sequence (Q61009 whole entry, looked up): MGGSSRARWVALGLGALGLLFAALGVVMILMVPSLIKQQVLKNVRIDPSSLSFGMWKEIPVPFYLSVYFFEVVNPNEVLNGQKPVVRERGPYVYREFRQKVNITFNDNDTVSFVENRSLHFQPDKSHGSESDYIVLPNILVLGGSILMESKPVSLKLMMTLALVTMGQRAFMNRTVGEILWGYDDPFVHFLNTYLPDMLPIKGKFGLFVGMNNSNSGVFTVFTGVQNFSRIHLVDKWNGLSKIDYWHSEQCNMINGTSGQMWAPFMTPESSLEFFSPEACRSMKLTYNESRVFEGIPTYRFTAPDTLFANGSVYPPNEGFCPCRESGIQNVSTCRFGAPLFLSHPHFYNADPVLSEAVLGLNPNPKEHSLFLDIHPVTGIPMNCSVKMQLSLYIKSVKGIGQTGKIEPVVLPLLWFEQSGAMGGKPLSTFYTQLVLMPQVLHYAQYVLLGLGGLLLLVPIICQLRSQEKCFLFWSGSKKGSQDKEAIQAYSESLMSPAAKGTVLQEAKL
Yeast superoxide = lowers age-related superoxide in aged yeast cells; 330,000 compounds, 0.18% hits; S. cerevisiae aged cells, superoxide DHE fluorescence; hits give low values; AID 2690; superoxide response (% of plate mean), % at 10 µM;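 active = superoxide response under a set limit, about three screen SD below normal, cut at about 65% in these data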;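 also: yeast aged for seven days with compound at 30 °C before DHE staining; 100% = average MFI of all compound-treated wells on the plate with controls excluded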
AHR activator = activators of human aryl hydrocarbon receptor. P35869. AHR-responsive luciferase reporter cells, luminescence. activation, % at 5 µM. 320,000 compounds, 2.5% hits; in the data active = activation above about 47%;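 also: 0% = vehicle wells and 100% = reference agonist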
SR-BI DiI-HDL act = activators of SR-BI mediated HDL lipid uptake. CHO ldlA[mSR-BI] cells, DiI-HDL uptake fluorescence, 3 h; 100 = double the neutral-control signal. activation, % at 12.5 µM. 320,000 compounds, 0.096% hits;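 active = mean replicate activation of at least 60% and every replicate at or above 60%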;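 also: 0% = median plate neutral-control signal and 100% = twice that signal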
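system = CHO ldlA[mSR-BI] cells, LDL receptor-null, SR-BI overexpressing | medium = Ham's F12 with 0.5% BSA, HEPES 25 mM, pH 7.4 | probe or stimulus = DiI-HDL 10 µg/mL | compound dosing = single-point compound dose | incubation = compound exposure 3 h, 37 °C | technique = DiI fluorescence, bottom read | read-out = cell-associated DiI fluorescence as measure of HDL uptake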
Lipid droplet = modulators of hepatic lipid droplet formation; AML12 mouse hepatocytes, oleate lipid droplets, BODIPY imaging; 240,000 compounds, 0.4% hits; AID 1656; inhibition, % at 6.5 µM;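 active = lipid droplet intensity inhibited by at least 50%, with more than 500 cells counted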
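Material: mouse AML12 hepatocyte cell line, fixed after treatment; Timing: compound with oleate, overnight; Technique: high-content imaging of BODIPY-stained droplets and DAPI nuclei; Probe or stimulus: oleate, 100 µM final; Dosing: compound at 6.5 µM only.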
SMARCA2 conf = confirmation of SMARCA2 (BRM) function activators; shares compounds with SMARCA2 activ; MG213 cells, MMTV-luciferase with dexamethasone, luminescence, overnight; MG213 cells expressing E1A, Rb sequestered; DMSO wells 0%, reference activator 100%; activation, % at 9.1 µM; 3,500 compounds, 30% hits;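 active = activation above its plate's cutoff, the mean activation of tested wells plus 3 SD, cut at about 7.9% in these data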
VP16 Luc act = activates GAL4-VP16 luciferase, flagging SMARCA2 activator hits. 3,500 compounds, 41% hits. HEK293 GAL4-VP16 pG5luc reporter, luciferase luminescence; scaled: DMSO wells 0%, SAHA wells 100%. activation, % at 9.1 µM. AID 686939. shares compounds with SMARCA2 activ;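 active = activation above the solvent-only control well mean plus 3 SD, averaged across control plates, cut at about 5.2% in these data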
Numbers without * were called inactive; i = inactive; x = no result shown. A selection: hits, their analogues and other compounds. The true share with any hit is near 4.3%.

SMILES	SMARCA2 activ	SR-BI DiI inh	Yeast superoxide	AHR activator	SR-BI DiI-HDL act	Lipid droplet	SMARCA2 conf	VP16 Luc act
O=C(COC(=O)c1ccccc1C(=O)c1ccc(Cl)c([N+](=O)[O-])c1)NC1CCCCCC1	9.4*	5	96	-2	-5	-6	-13	-1
COc1ccc(C2=Nc3ccccc3N(C(=O)c3ccncc3)C2C(=O)NC(C)C)cc1 (stereo unspecified)	9.7*	x	x	x	x	x	0	3
CC(=O)c1c(C)[nH]c(-c2ccccc2)nc1=S	11*	-1	105	66*	1	-7	-3	0
N#CCCCSc1ncccc1-c1nc2ccccc2[nH]1	3	6	99	4	-6	x	x	x
COC(=O)c1cc2c(c3c4cc(OC)ccc4n(S(C)(=O)=O)c13)C(=O)N(C)C2	-2	x	x	x	x	x	x	x
Cc1nc2ccc(-c3nc4ccccc4o3)cc2[nH]1	9.0*	3	96	-5	-3	x	7	13*
COc1cccc(NC(=O)CN2C(=O)c3cccnc3Oc3ccc(Cl)cc32)c1	8.3*	17	100	41	-17	-18	1	0
COc1cccc(C(=O)Nc2cccc(-c3ccc(N4CCOCC4)nn3)c2)c1	7	48	93	-1	-48	x	x	x
C[C@H]1CCC[C@H](O)CC(=O)c2c(O)cc(O)cc2CC(=O)O1	-2	x	x	x	x	x	x	x
C=C1C(=O)[C@]23C[C@H]1CC[C@H]2[C@]1(C)[C@@H](OC(C)=O)CC[C@@](C)(C(=O)O)[C@H]1C[C@@H]3O	34*	x	x	x	x	x	9.1*	-2
COc1ccc(/C=C2/CCc3ccccc3C2=O)cc1CN1CCOCC1	8.0*	20	113	4	-20	-15	4	2
COC(=O)c1ccc2nc(-c3cccc(Br)c3)c(Cc3cccc(Cl)c3)n2c1	-1	x	x	x	x	x	x	x
COc1cccc(C(=O)NCC(=O)N/N=C/c2ccc3c(c2)OCO3)c1	8.0*	-16	90	12	16	-8	2	0
O=C(Cc1cccs1)NCc1ccc2c(c1)OCO2	0	-17	89	1	17	2	x	x
Cc1cccc(C)c1NC(=O)C1C(c2ccc3c(c2)OCO3)=Nc2ccccc2N1C(=O)c1ccccn1 (stereo unspecified)	8.1*	x	x	x	x	x	4	0
N/C(=N\OC(=O)c1ccc2c(c1)OCO2)c1cccc([N+](=O)[O-])c1	9.9*	-10	96	5	10	2	12*	9.4*
Cc1cc(-c2cc(NC(=O)Cc3c[nH]c4ccccc34)ccc2N(C)c2cccnc2)ccc1F	1	x	x	x	x	x	x	x
Cc1ccc(NC(=O)Cc2noc3ccccc23)nc1	9.3*	-25	98	1	25	-9	7	3
Cc1ccc(C(=O)OCc2cc(=O)n3c(C)csc3n2)s1	8.8*	6	97	1	-6	x	8	1
CC(=O)N1c2ccccc2N=C(c2ccc3c(c2)OCO3)C1C(=O)NCc1ccccc1 (stereo unspecified)	11*	x	x	x	x	x	6	1
COc1ccccc1NC(=O)c1ccccc1Nc1ccccc1	1	38	105	1	-38	-26	x	x
C=CCN1[C@H](C)COc2cc(F)ccc2S1(=O)=O	7	x	x	x	x	x	x	x
C[C@@H]1O[C@@H](n2c3ccc(Cl)cc3c3ccc4c5cc(Cl)ccc5[nH]c4c32)[C@H](O)[C@H](O)[C@H]1O	-4	x	x	x	x	x	x	x
COC(=O)C1CN(C2CCCC2)CCS(=O)(=O)N1Cc1cn(Cc2ccc(Cl)cc2)nn1 (stereo unspecified)	-1	x	x	x	x	x	x	x
CCC1COC(c2cccn2Cc2ccc(Cl)cc2)=N1 (stereo unspecified)	-1	-2	117	0	2	-8	x	x
COc1ccc(C(=O)N2CCCC(O)C2)cc1OC1CCN(C(C)C)CC1 (stereo unspecified)	8.2*	9	88	x	-9	-6	4	1
Cc1ccc(/C=N/NC(=O)C(O)c2ccccc2)o1 (stereo unspecified)	-2	1	90	1	-1	-4	x	x

Bioassay records as filed in PubChem.
